# RGS4 act: RGS4 potentiation or activation; 310,000 compounds, 0.92% hits; AID 463111; HEK293 M3R/inducible RGS4, carbachol calcium flux Fluo4; active compounds read low; B-score at 10 µM;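 active = B-score of the integrated calcium signal more than 4 SD below the library mean, with starting fluorescence not abnormally high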;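 also: negative B-score means reduced calcium response which marks RGS4 activation or potentiation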
#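 Material: Inducible-RGS4 HEK293 cells carrying M3 receptor; also added: carbachol at ECmax as muscarinic agonist stimulus; incubation: compound preincubation 20 min at room temperature before agonist; signal: Fluo4-AM (2 µM) calcium-flux fluorescence, kinetic read; measure: integrated calcium ratio converted to B score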
# MrgX1 ag: activates human MrgX1 receptor signaling; Q96LB2; MrgX1-HEK293 cells, Fluo-4 calcium fluorescence, agonist mode; active compounds read high; B-score at 10 µM; 310,000 compounds, 0.44% hits;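 active = calcium response B-score plate-corrected fluorescence ratio at least 3 library SD, with starting fluorescence B-score inside 5 SD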
# Target sequence (Q96LB2 whole entry, looked up): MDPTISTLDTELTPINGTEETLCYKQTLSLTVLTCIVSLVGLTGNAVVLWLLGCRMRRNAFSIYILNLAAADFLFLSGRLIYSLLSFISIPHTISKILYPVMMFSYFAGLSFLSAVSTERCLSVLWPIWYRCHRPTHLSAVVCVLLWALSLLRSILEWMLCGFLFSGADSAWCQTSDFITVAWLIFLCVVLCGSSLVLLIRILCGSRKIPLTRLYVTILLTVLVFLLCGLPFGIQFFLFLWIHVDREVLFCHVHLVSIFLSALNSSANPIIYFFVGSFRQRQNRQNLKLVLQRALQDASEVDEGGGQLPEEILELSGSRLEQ
#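 Test system: Stable human MrgX1 HEK293 cell line | Schedule: Overnight plating before 1 h dye loading | Read-out basis: Baseline-normalised fluorescence change ratio, B-scored | Detection: Kinetic calcium dye fluorescence, Fluo-4 NW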
# MrgX1 PAM: human MrgX1 positive allosteric modulation, primary screen; AID 588675; MrgX1-HEK293, Fluo-4 calcium flux, FDSS; active compounds read high; 310,000 compounds, 0.63% hits; Q96LB2; B-score at 10 µM;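 active = plate-corrected calcium response at least 3 library SD above typical, normal starting fluorescence, not activating the receptor alone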;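 also: compound read alongside a low EC10 to EC30 dose of BAM8-22 agonist; peak minus trough fluorescence over baseline measured at the second addition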
# MrgX1 antag: blocks BAM8-22 activation of human MrgX1 receptor; Q96LB2; MRGX1-HEK293 calcium flux, Fluo-4, BAM8-22 antagonism; active compounds read low; B-score at 10 µM; 310,000 compounds, 1.3% hits;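 active = calcium-response B-score plate-corrected more than 3 library SD below zero, starting fluorescence within 5 deviations, no agonist response on first addition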;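 also: peak minus trough fluorescence over baseline after final BAM8-22 challenge near maximal dose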
# RGS4 inh: human RGS4 inhibition. B-score at 10 µM. HEK293 M3R/RGS4 inducible, Fluo-4 calcium flux; active compounds read high; triggered by carbachol at its EC20. P49798. 310,000 compounds, 0.45% hits. AID 463165;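 active = B-score, a plate-corrected calcium signal, over three deviations above library mean, with baseline fluorescence within five deviations of library mean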;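 also: RGS4 expression induced by doxycycline in cells with stable M3 receptor; B-score is computed from the integrated fluorescence ratio over baseline after carbachol; higher B-score means a larger calcium signal and so more RGS4 inhibition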
# Target sequence (P49798 whole entry, looked up): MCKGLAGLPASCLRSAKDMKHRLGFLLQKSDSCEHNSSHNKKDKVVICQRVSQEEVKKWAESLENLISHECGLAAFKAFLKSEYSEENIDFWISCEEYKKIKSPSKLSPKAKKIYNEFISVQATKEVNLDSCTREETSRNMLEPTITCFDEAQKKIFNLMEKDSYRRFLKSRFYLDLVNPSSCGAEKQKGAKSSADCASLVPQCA
# Numbers without * were called inactive; i = inactive; . = no result given. A selection: hits, their analogues and other compounds. The true share with any hit is near 3.5%.
SMILES,RGS4 act,MrgX1 ag,MrgX1 PAM,MrgX1 antag,RGS4 inh
NS(=O)(=O)c1ccc(O)c(NC(=O)c2ccc([N+](=O)[O-])cc2)c1,i,i,i,i,i
COc1ccc(C(CNC(=O)C(C)(C)Oc2ccc(Cl)cc2)N2CCCCC2)cc1 (centres undefined),i,i,i,i,i
O=C(NC(=S)Nc1ccc(F)c(Cl)c1)C1CC1,i,i,i,i,i
O=C(c1ccccc1Br)N1N=C(c2ccccc2)CC1c1ccccc1F (centres undefined),-8*,i,i,i,i
CCCCOc1ccc(Br)cc1/C(C)=N/NC1=NCCN1,-8.1*,i,i,i,i
COC(=O)[C@@H](Cc1c[nH]c2ccccc12)NC(=O)C1CCCN(S(=O)(=O)c2ccc(C)cc2)C1 (some centres undefined),i,i,i,i,i
O=C(c1ccc(Br)c(S(=O)(=O)N2CCCCC2)c1)N1CCCCC1,i,i,i,i,i
CN=c1scc(-c2cccs2)n1/N=C/c1ccccc1O,i,i,7.4*,i,i
CCc1sc(N(C(=O)Cc2ccccc2)c2ccccc2)nc1-c1ccccc1,i,i,i,i,i
CCc1ccc(-c2cc3c(=O)n(CC(=O)N4CCCCCC4)nc(C)n3n2)cc1,i,i,i,i,i
Cc1nn(CCCC(=O)NCc2ccc(F)cc2)c(=O)c2nccn12,i,i,i,-5.5*,i
CCCCC1C(=O)CC[C@H]2[C@@H]1CC(=O)[C@@H]2C/C=C\CCCC(=O)O (some centres undefined),i,i,i,i,i
CC(/C=C1\NC(=S)NC1=O)=C\c1ccccc1,i,i,i,-5.1*,i
CCCCN(CC)S(=O)(=O)c1ccc(C(=O)Nc2nnc(-c3cccs3)o2)cc1,i,33*,i,i,i
CCC1(c2ccccc2)NC(=O)N(CC(=O)Nc2cc(S(=O)(=O)N3CCCCCC3)ccc2OC)C1=O (centres undefined),i,i,i,i,i
Cc1cc(C)c2nc(N3C(=O)C(O)=C(C(=O)c4ccco4)C3c3ccco3)sc2c1 (centres undefined),-7.9*,i,i,i,i
O=C(c1nn(Cc2ccccc2)c(=O)c2ccccc12)N1CCc2ccccc2C1,-8.5*,i,i,i,i
CC(c1ccccc1)C1C(C#N)=C(N)OC2=C1C(=O)CC(C)(C)C2 (centres undefined),i,i,i,i,i
CCCCCn1c(SCc2ccncc2)nc2cc(C(=O)NCc3ccco3)ccc2c1=O,-8*,i,i,i,i
CC(=O)N1Cc2cc([N+](=O)[O-])ccc2Oc2ccccc21,i,i,i,i,i
Fc1ccc(Cn2c(SCc3ccc(F)c(F)c3)nnc2C(F)(F)F)cc1,-8.5*,i,i,i,i
COc1ccc(OCc2ccc(/C=N\NC(=O)c3sccc3C)o2)cc1,i,i,i,i,i
Cc1c(CNC(=O)C2CCC(=O)N(CCc3ccccc3)C2)cnn1C (centres undefined),i,i,i,i,i
COc1cc2nc(Cl)nc(N3CCOCC3)c2cc1OC,i,i,i,i,i
Cc1ccc(/C=C2\SC(N3CCN(C(c4ccccc4)c4ccccc4)CC3)=NC2=O)o1,-9.4*,i,i,i,i
SMILES,RGS4 act,MrgX1 ag,MrgX1 PAM,MrgX1 antag,RGS4 inh
CC(NC(=O)c1cccc(OC2CCN(C3CCN(C)CC3)CC2)c1)c1ccccc1 (centres undefined),i,i,i,i,i
CCCOCc1ccc(O)c2ncccc12,i,i,i,i,i
CC1CCN(CCCCOc2ccc(C(=O)c3ccccc3)cc2)CC1,-9.6*,i,i,i,i
CCOc1ccc(C2C(C#N)=C(N)N3C(=C2C#N)Sc2ccccc23)cc1 (centres undefined),i,i,i,-4.8*,i
CCn1nnc(NC(=O)c2ccco2)n1,i,i,i,i,i
c1ccc(Nc2nc(N3CCCC3)nc(N3CCCC3)n2)cc1,i,i,i,i,i
CCNC(=O)/C(=C/c1ccc2c(c1)OCO2)NC(=O)c1ccc(Br)cc1,i,i,i,i,i
COc1ccc(N(CC(=O)NCCSCc2ccc(C)cc2)S(=O)(=O)c2ccccc2)cc1,i,i,i,i,i
COc1ccc(Oc2nc(Oc3ccc(OC)cc3)nc(Oc3ccc(OC)cc3)n2)cc1,i,i,i,-6.5*,i
CC1CN(C)C(C)CC1OC(=O)C(c1ccccc1)c1ccccc1 (centres undefined),-7.2*,i,i,i,i
CCOc1ccc(NC(=O)CSc2nnc(Cc3cccn3C)n2-c2ccc(OC)cc2)cc1,i,i,i,-5.7*,i
O=C(O)CC(NC(=O)OCc1ccccc1)c1ccccc1 (centres undefined),i,i,i,i,i
COc1ccccc1NC(=O)c1cc2ccccc2o/c1=N\O,i,i,i,i,11*
CCc1oc(C(=O)OC)cc1CSC(=N)N,i,43*,i,i,i
COc1coc(/C=C/C(=O)O)cc1=O,i,i,i,i,i
O=C(CN1C(=O)NC2(CCCC2)C1=O)N1CCN(S(=O)(=O)c2ccccc2F)CC1,i,i,i,i,i
Cc1c(CCC(=O)NCCCn2ccnc2)c(=O)oc2cc3occ(C(C)(C)C)c3cc12,-7.3*,i,i,i,i
Nn1c(SCc2cccc3ccccc23)nnc1-c1ccco1,i,i,i,i,i
CCCOc1ccc(C(=O)NNC(=S)NC(=O)c2ccccc2[N+](=O)[O-])cc1,i,i,8.4*,i,i
Cc1cc(C)n(CC(=O)N/N=C/c2cccs2)n1,i,i,i,-4.6*,i
CCOC(=O)/C(C#N)=N/Nc1ccc(S(=O)(=O)N2CCc3ccccc32)cc1,i,i,i,-4.5*,i
Cn1c(=O)c(=O)n(C)c2cc(S(=O)(=O)N3CCCC3C(=O)Nc3ccc(F)cc3)ccc21 (centres undefined),i,i,i,i,i
CCN(CC)C(=O)c1cc2c(=O)n3cccc(C)c3nc2s1,i,i,i,i,i
